{
  "source": "paper PMC4145829",
  "about": "(Drug Design, Development and Therapy, 2014)",
  "key": {"[1]": {"test_system": "subintestinal vessels (SIVs) of zebrafish embryos", "experiment": "Zebrafish subintestinal vessel angiogenesis assay", "type": "in vivo", "settings": "for effect on SIV angiogenesis (in words): zebrafish embryos"}, "patients": {"test_system": "patients", "settings": "cited from earlier work; for Associated clinical toxicities: Table 1"}, "zebrafish embryos": {"test_system": "zebrafish embryos", "experiment": "Zebrafish toxicity assay", "type": "in vivo", "settings": "for gross morphological changes (in words): zebrafish larvae, exposure to 96 hours", "in_short": "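Wild-type embryos at 24 hpf, bath-exposed in distilled water (pH 6.8–8) at 28°C with solutions renewed every 24 h. Naïve and 0.1% DMSO vehicle controls were included. Five concentrations, spacing factor 2, within solubility limits; 12 embryos per concentration per replicate; three independent experiments. Toxicity scored at 48 and 96 hpf; NOEC/LOEC derived experimentally; LC50 from pooled mortality via sigmoidal fit.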"}, "[2]": {"test_system": "chick chorioallantoic membrane", "settings": "cited from earlier work"}, "[3]": {"test_system": "human primary endothelial cells", "settings": "cited from earlier work"}, "VEGFR": {"test_system": "VEGFR", "settings": "read-out: VEGFR inhibition IC50; biochemical assays; cited from earlier work"}, "[4]": {"test_system": "mouse dorsal air sac model", "settings": "cited from earlier work"}, "[5]": {"experiment": "Compound precipitation in the test medium", "type": "physicochemical", "settings": "test medium of the zebrafish assays (distilled water, 0.1% DMSO)"}, "[6]": {"settings": "concentration not given, 96 hpf"}, "[7]": {"settings": "patients enrolled in clinical trial"}},
  "note": "Entries after “also recorded” stand apart in the source; their conditions may differ.",
  "data": [
    {"molecule": "CNC(=O)c1cc(Oc2ccc(NC(=O)Nc3ccc(Cl)c(C(F)(F)F)c3)cc2)ccn1", "note": "[Sorafenib]", "values": [
      {"measurement": "concentration giving complete regression of SIVs", "setting": "[1]; 96 hpf", "value": "< 1", "unit": "µM"},
      {"measurement": "effect on SIV angiogenesis (in words)", "setting": "[1]; 96 hpf", "value": "complete inhibition of SIV angiogenesis"},
      {"measurement": "Associated clinical toxicities", "setting": "patients", "value": "Cardiotoxicity"},
      {"measurement": "gross morphological changes (in words)", "setting": "zebrafish embryos", "value": "nonprogressive pericardial edema in all the embryos subjected to treatment (ie, 36/36)"},
      {"measurement": "concentration with significant angiogenesis inhibition in the in vivo CAM assay", "setting": "[2]", "value": "1 to 3", "unit": "µM"}
    ]},
    {"molecule": "O=C1CCC(N2C(=O)c3ccccc3C2=O)C(=O)N1", "note": "(stereo not shown) [Thalidomide]", "values": [
      {"measurement": "regression / decrease in SIV length", "setting": "[1]; [6]", "value": "20%–30%"},
      {"measurement": "Associated clinical toxicities", "setting": "patients", "value": "Teratogenic"},
      {"measurement": "absence of fin development", "setting": "zebrafish embryos; Figure S3", "value": 100, "unit": "%"},
      {"measurement": "concentration with reduction of otolith size and altered fin development", "setting": "zebrafish embryos; zebrafish embryos", "value": "> 300", "unit": "µM"},
      {"measurement": "gross morphological changes (in words)", "setting": "zebrafish embryos", "value": "did not result in gross morphological changes with respect to notochord development and development of cardiac edema"},
      {"measurement": "anti-angiogenic effect in the CAM assay (in words)", "setting": "[2]", "value": "does not exhibit anti-angiogenic effects"},
      {"measurement": "effective anti-angiogenic concentration range (in words)", "setting": "[3]", "value": "effective at micromolar concentrations"}
    ]},
    {"molecule": "COc1cc2c(Nc3ccc(Br)cc3F)ncnc2cc1OCC1CCN(C)CC1", "note": "[Vandetanib]", "values": [
      {"measurement": "IC50", "setting": "VEGFR", "value": "[…]"},
      {"measurement": "effect on SIV angiogenesis (in words)", "setting": "[1]; 96 hpf", "value": "incomplete SIV regression"},
      {"measurement": "Associated clinical toxicities", "setting": "patients", "value": "Cardiotoxicity"}
    ]},
    {"molecule": "COc1ccc(/C=C\\c2cc(OC)c(OC)c(OC)c2)cc1O", "note": "[Combretastatin]", "values": [
      {"measurement": "effect on SIV angiogenesis (in words)", "setting": "[1]; 96 hpf", "value": "lack of anti-angiogenic activity"},
      {"measurement": "effect on SIV angiogenesis (in words)", "setting": "[1]; 96 hpf, listed as combretastatin", "value": "Angiogenesis inhibition was not demonstrated"},
      {"measurement": "Associated clinical toxicities", "setting": "patients", "value": "Multiple systemic toxicities"},
      {"measurement": "gross morphological changes (in words)", "setting": "zebrafish embryos", "value": "coagulation of zebrafish embryos"}
    ]},
    {"molecule": "CO[C@@H]1[C@H](OC(=O)NC(=O)CCl)CC[C@]2(CO2)[C@H]1[C@@]1(C)O[C@@H]1CC=C(C)C", "note": "[TNP-470]", "values": [
      {"measurement": "regression / decrease in SIV length", "setting": "[1]; [6]", "value": "20%–30%"},
      {"measurement": "effect on SIV angiogenesis (in words)", "setting": "[1]; 96 hpf", "value": "formation of aberrant SIV extensions"},
      {"measurement": "toxicity limiting effectiveness", "setting": "[4]", "value": "severe weight loss"},
      {"measurement": "gross morphological changes (in words)", "setting": "zebrafish embryos", "value": "abnormal notochord morphology"},
      {"measurement": "concentration inhibiting angiogenesis in the CAM assay", "setting": "[2]", "value": "100 to 125", "unit": "µM"},
      {"measurement": "fold higher concentration than VEGFR inhibitors in the CAM assay", "setting": "[2]", "value": 100, "unit": "fold"}
    ]},
    {"molecule": "Clc1ccc(Nc2nnc(Cc3ccncc3)c3ccccc23)cc1", "note": "[Vatalanib]", "values": [
      {"measurement": "Associated clinical toxicities", "setting": "patients", "value": "Multiple systemic toxicities"},
      {"measurement": "gross morphological changes (in words)", "setting": "zebrafish embryos", "value": "multiple gross morphological abnormalities like yolk-sac edema, shortened body axis, bent notochord, jaw deformity, blood pooling, and un-inflated swim bladder"}
    ]},
    {"molecule": "CNC(=O)c1cc(Oc2ccc(NC(=O)Nc3ccc(Cl)c(C(F)(F)F)c3)c(F)c2)ccn1", "note": "[Regorafenib]", "values": [
      {"measurement": "IC50", "setting": "VEGFR", "value": "13 to 46", "unit": "nM"},
      {"measurement": "concentration giving complete regression of SIVs", "setting": "[1]; 96 hpf", "value": "< 1", "unit": "µM"},
      {"measurement": "effect on SIV angiogenesis (in words)", "setting": "[1]; 96 hpf", "value": "complete inhibition of SIV angiogenesis"},
      {"measurement": "gross morphological changes (in words)", "setting": "zebrafish embryos", "value": "nonprogressive pericardial edema in all the embryos subjected to treatment (ie, 36/36)"},
      {"measurement": "concentration with significant angiogenesis inhibition in the in vivo CAM assay", "setting": "[2]", "value": "1 to 3", "unit": "µM"}
    ]},
    {"molecule": "CN1CC[C@H](c2c(O)cc(O)c3c(=O)cc(-c4ccccc4Cl)oc23)[C@H](O)C1", "note": "[Flavopiridol]", "values": [
      {"measurement": "decrease in the number of SIVs", "setting": "[1]; 2 μM, 96 hpf", "value": 72, "unit": "%"},
      {"measurement": "regression in SIV length", "setting": "[1]; 2 μM, 96 hpf", "value": 38, "unit": "%"},
      {"measurement": "effect on SIV length and basket (in words)", "setting": "[1]; 2 μM, lectin staining at 72 hpf, Figure 2C", "value": "Partial regression of SIVs"},
      {"measurement": "Associated clinical toxicities", "setting": "patients", "value": "Multiple systemic toxicities"},
      {"measurement": "toxicities in clinical trials", "setting": "patients", "value": "tumor lysis syndrome and febrile neutropenia"},
      {"measurement": "gross morphological changes (in words)", "setting": "zebrafish embryos", "value": "multiple sub-lethal toxicities like yolk-sac edema, nonprogressive pericardial edema, bent notochord, and jaw deformity; also recorded: Widespread tissue necrosis; also recorded: multiple pathological changes like jaw deformity, pericardial edema, notochord deformity, and patchy necrosis"},
      {"measurement": "effective anti-angiogenic concentration range (in words)", "setting": "[3]", "value": "effective at micromolar concentrations"}
    ]},
    {"molecule": "Cc1cc(C)c(/C=C2\\C(=O)Nc3ccccc32)[nH]1", "note": "[SU5416]", "values": [
      {"measurement": "decrease in the number of SIVs within the basket", "setting": "[1]; 1 μM, 96 hpf", "value": 85, "unit": "%"},
      {"measurement": "regression in SIV length", "setting": "[1]; 1 μM, 96 hpf", "value": 38, "unit": "%"},
      {"measurement": "effect on SIV angiogenesis (in words)", "setting": "[1]; 96 hpf", "value": "incomplete SIV regression"},
      {"measurement": "Associated clinical toxicities", "setting": "patients", "value": "Multiple systemic toxicities"},
      {"measurement": "gross morphological changes (in words)", "setting": "zebrafish embryos", "value": "multiple gross morphological abnormalities like yolk-sac edema, shortened body axis, bent notochord, jaw deformity, blood pooling, and un-inflated swim bladder"}
    ]},
    {"molecule": "Bevacizumab", "values": [
      {"measurement": "effect on SIV angiogenesis (in words)", "setting": "[1]; 96 hpf", "value": "extremely variable results; also recorded: Angiogenesis inhibition was not demonstrated"},
      {"measurement": "gross morphological changes (in words)", "setting": "zebrafish embryos", "value": "did not elicit dose-dependent toxicity or a consistent pathological phenotype"}
    ]},
    {"molecule": "COc1cc2nccc(Oc3ccc(NC(=O)C4(C(=O)Nc5ccc(F)cc5)CC4)cc3)c2cc1OC", "note": "[Cabozantinib]", "values": [
      {"measurement": "Associated clinical toxicities", "setting": "patients", "value": "Multiple systemic toxicities"}
    ]},
    {"molecule": "C#Cc1cccc(Nc2ncnc3cc(OCCOC)c(OCCOC)cc23)c1", "note": "[Erlotinib]", "values": [
      {"measurement": "decrease in the number of SIVs within the basket", "setting": "[1]; 1 μM, 96 hpf", "value": "no effect"},
      {"measurement": "regression in SIV length", "setting": "[1]; 1 μM, 96 hpf", "value": 10, "unit": "%"},
      {"measurement": "effect on SIV angiogenesis (in words)", "setting": "[1]; 96 hpf", "value": "Angiogenesis inhibition was not demonstrated"},
      {"measurement": "Associated clinical toxicities", "setting": "patients", "value": "Multiple systemic toxicities"},
      {"measurement": "concentration beyond which the compound precipitated", "setting": "[5]", "value": "> 1", "unit": "µM"}
    ]},
    {"molecule": "Cc1ccc(Nc2nccc(N(C)c3ccc4c(C)n(C)nc4c3)n2)cc1S(N)(=O)=O", "note": "[Pazopanib]", "values": [
      {"measurement": "Associated clinical toxicities", "setting": "patients", "value": "Cardiotoxicity"}
    ]},
    {"molecule": "Cc1ccc(C(=O)Nc2ccc(S(=O)(=O)O)c3cc(S(=O)(=O)O)cc(S(=O)(=O)O)c23)cc1NC(=O)c1cccc(NC(=O)Nc2cccc(C(=O)Nc3cc(C(=O)Nc4ccc(S(=O)(=O)O)c5cc(S(=O)(=O)O)cc(S(=O)(=O)O)c45)ccc3C)c2)c1", "note": "[Suramin]", "values": [
      {"measurement": "inhibition of vessels within the angiogenic basket", "setting": "[1]; [6]", "value": 45, "unit": "%"},
      {"measurement": "regression / decrease in SIV length", "setting": "[1]; [6]", "value": 30, "unit": "%"},
      {"measurement": "Associated clinical toxicities", "setting": "patients", "value": "Multiple systemic toxicities"},
      {"measurement": "toxicities in clinical trials", "setting": "patients", "value": "neutropenia, neurological dysfunction, and development of renal insufficiency"},
      {"measurement": "LC50 fold higher than the other multikinase inhibitors", "setting": "zebrafish embryos; 96 hpf", "value": "about 200 fold"},
      {"measurement": "gross morphological changes (in words)", "setting": "zebrafish embryos", "value": "multiple sub-lethal toxicities like yolk-sac edema, nonprogressive pericardial edema, bent notochord, and jaw deformity; also recorded: multiple pathological changes like jaw deformity, pericardial edema, notochord deformity, and patchy necrosis"},
      {"measurement": "concentration inhibiting angiogenesis in the CAM assay", "setting": "[2]", "value": 7, "unit": "µM"},
      {"measurement": "fold higher concentration than VEGFR inhibitors in the CAM assay", "setting": "[2]", "value": 7, "unit": "fold"},
      {"measurement": "effective anti-angiogenic concentration range (in words)", "setting": "[3]", "value": "effective at micromolar concentrations"}
    ]},
    {"molecule": "COc1cc2nccc(Oc3ccc(NC(=O)Nc4cc(C)on4)c(Cl)c3)c2cc1OC", "note": "[Tivozanib]", "values": [
      {"measurement": "concentration giving complete regression in SIVs", "setting": "[1]; 96 hpf", "value": 5, "unit": "nM"},
      {"measurement": "improvement of progression-free survival", "setting": "patients; patients with renal cell carcinoma", "value": "~12", "unit": "months"}
    ]},
    {"molecule": "CCN(CC)CCNC(=O)c1c(C)[nH]c(/C=C2\\C(=O)Nc3ccc(F)cc32)c1C", "note": "[Sunitinib]", "values": [
      {"measurement": "Associated clinical toxicities", "setting": "patients", "value": "Cardiotoxicity"},
      {"measurement": "patients with congestive cardiac failure", "setting": "patients; [7]", "value": 11, "unit": "%"},
      {"measurement": "patients with decrease in left ventricular ejection fraction", "setting": "patients; [7]", "value": 28, "unit": "%"}
    ]}
  ]
}
